Source: ChEMBL document CHEMBL1147539, “Synthesis and biological evaluation of novel, selective, nonsteroidal glucocorticoid receptor antagonists” (Bioorg Med Chem Lett, 2004)

Experiments:
Glucocorticoid receptor [1] = target: T1, Glucocorticoid receptor (Homo sapiens, UniProt P04150); test: Effect on human Glucocorticoid receptor (GR) in a whole cell assay to measure functional cellular GR-antagonism (GRAF)
T1 sequence (P04150 whole entry): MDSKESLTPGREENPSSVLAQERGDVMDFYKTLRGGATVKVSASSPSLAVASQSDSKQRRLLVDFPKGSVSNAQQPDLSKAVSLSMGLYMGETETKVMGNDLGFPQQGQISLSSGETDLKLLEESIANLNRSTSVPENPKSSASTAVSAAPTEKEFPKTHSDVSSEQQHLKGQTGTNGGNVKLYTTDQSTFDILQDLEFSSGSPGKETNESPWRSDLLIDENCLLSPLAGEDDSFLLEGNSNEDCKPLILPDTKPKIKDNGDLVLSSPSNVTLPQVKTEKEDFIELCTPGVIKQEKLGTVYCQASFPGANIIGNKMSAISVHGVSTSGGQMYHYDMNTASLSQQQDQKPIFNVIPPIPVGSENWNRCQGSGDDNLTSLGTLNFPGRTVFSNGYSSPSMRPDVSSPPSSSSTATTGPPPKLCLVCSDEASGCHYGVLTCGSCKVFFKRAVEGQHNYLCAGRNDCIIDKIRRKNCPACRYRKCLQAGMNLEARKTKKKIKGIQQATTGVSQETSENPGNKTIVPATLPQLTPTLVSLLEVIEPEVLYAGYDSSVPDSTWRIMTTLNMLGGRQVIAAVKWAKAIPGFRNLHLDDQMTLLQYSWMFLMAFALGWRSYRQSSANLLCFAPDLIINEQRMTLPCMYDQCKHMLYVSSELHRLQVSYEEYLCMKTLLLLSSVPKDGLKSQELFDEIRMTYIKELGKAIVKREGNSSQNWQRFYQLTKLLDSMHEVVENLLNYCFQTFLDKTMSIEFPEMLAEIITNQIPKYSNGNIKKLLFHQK

Glucocorticoid receptor [2] = target: T1, Glucocorticoid receptor; test: Displacement of [3H]dexamethasone from human Glucocorticoid receptor (GR)
Glucocorticoid receptor [3] = target: T1, Glucocorticoid receptor; test: Displacement of [3H]dexamethasone from human Glucocorticoid receptor (GR); Value ranges from 159-161 nM
Method in brief: (§1)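 Binding to human GR; IC50 reported as the geometric mean of two experiments (three for some values), each run in duplicate, with the range of the experiments given.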

Glucocorticoid receptor [4] = target: T1, Glucocorticoid receptor
Glucocorticoid receptor [5] = target: T1, Glucocorticoid receptor; remark: listed apart in the source
Glucocorticoid receptor [6] = target: T1, Glucocorticoid receptor; remark: listed apart in the source
Glucocorticoid receptor [7] = target: T1, Glucocorticoid receptor; test: Displacement of [3H]dexamethasone from human Glucocorticoid receptor (GR); […]
Glucocorticoid receptor [8] = target: T1, Glucocorticoid receptor; test: Displacement of [3H]dexamethasone from human Glucocorticoid receptor (GR); Value ranges from 378-814 nM
Progesterone receptor = target: T2, Progesterone receptor (Homo sapiens, UniProt P06401); test: Displacement of [3H]progesterone from human Progesterone receptor
T2 sequence (P06401 whole entry): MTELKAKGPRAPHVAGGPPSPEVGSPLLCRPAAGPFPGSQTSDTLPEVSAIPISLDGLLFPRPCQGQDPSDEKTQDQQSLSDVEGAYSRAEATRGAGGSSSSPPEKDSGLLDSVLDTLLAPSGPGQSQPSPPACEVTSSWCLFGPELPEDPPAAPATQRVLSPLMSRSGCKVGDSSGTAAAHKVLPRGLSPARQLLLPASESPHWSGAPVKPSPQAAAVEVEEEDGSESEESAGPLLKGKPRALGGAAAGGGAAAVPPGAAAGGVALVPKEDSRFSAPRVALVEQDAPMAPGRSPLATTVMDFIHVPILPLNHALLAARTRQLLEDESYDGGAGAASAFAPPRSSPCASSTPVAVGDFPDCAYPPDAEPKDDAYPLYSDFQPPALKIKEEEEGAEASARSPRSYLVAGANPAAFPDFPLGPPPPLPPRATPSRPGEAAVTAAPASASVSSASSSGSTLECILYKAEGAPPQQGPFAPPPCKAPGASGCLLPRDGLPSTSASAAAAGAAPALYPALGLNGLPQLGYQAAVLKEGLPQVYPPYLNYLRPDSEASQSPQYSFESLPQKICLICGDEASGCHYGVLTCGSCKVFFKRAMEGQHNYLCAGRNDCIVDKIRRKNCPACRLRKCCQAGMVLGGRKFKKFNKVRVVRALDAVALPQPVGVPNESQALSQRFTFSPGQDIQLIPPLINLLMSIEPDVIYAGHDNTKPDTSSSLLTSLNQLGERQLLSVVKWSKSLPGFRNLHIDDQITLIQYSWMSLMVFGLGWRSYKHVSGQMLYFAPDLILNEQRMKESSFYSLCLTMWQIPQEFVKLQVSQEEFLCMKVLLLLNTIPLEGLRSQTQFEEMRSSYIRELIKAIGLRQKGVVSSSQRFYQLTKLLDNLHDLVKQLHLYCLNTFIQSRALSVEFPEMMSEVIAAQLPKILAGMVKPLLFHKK
Method in brief: (§2)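 Human steroid receptor (PR, MR, AR, ERα) binding measured by radioligand displacement, with IC50s determined in duplicate. Values without a range come from a single experiment, and values with a range are geometric means of repeat experiments.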

[9] = target: T3, Mineralocorticoid receptor (Homo sapiens, UniProt P08235); test: Displacement of [3H]aldosterone from human Mineralocorticoid receptor; method in brief: as §2
T3 sequence (P08235 whole entry): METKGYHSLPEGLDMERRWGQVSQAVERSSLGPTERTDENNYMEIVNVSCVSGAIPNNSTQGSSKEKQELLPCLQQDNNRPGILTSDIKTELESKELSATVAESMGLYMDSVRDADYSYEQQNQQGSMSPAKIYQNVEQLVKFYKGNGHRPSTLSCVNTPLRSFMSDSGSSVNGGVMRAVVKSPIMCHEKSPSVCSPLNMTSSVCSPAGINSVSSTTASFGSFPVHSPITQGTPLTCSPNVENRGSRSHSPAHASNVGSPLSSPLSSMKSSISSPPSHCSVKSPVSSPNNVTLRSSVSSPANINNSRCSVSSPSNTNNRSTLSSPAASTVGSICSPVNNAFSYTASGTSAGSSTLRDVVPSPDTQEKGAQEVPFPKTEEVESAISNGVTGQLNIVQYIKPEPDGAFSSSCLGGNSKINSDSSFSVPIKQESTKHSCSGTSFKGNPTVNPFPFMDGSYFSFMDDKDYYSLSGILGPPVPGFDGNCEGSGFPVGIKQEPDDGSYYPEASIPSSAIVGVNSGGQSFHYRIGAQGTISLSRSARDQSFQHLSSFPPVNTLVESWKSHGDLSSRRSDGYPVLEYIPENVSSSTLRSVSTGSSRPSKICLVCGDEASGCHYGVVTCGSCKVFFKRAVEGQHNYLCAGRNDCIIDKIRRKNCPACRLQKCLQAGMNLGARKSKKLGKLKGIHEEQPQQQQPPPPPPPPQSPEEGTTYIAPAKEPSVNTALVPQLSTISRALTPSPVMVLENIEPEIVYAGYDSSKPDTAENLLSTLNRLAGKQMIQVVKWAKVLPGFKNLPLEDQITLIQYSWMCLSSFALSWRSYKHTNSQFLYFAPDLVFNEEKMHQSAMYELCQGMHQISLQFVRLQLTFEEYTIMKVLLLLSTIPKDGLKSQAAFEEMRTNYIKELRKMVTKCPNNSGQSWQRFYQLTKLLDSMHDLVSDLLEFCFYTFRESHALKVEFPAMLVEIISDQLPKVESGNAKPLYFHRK

Estrogen receptor = target: T4, Estrogen receptor (Homo sapiens, UniProt P03372); test: Displacement of [3H]estradiol from human estrogen receptor alpha; method in brief: as §2
T4 sequence (P03372 whole entry): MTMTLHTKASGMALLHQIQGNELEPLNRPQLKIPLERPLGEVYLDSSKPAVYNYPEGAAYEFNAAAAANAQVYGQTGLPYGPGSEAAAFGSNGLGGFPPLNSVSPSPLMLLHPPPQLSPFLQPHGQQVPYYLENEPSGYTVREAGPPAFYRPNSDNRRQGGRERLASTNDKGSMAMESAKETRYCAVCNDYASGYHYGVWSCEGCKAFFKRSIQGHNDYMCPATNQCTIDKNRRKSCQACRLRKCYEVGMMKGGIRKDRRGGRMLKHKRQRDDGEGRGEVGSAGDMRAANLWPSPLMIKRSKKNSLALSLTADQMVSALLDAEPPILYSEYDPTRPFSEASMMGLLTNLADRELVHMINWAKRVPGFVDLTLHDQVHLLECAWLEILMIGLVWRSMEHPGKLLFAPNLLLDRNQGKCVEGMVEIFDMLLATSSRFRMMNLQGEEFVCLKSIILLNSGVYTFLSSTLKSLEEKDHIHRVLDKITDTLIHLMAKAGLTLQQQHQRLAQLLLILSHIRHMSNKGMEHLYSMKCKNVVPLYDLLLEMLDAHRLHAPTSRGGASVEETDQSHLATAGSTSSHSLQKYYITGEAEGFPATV

Glucocorticoid receptor [10] = target: T1, Glucocorticoid receptor; test: Displacement of [3H]dexamethasone from human Glucocorticoid receptor (GR); Value ranges from 1382-1049 nM; method in brief: as §1

| Structure (SMILES) | IC50 (Glucocorticoid receptor [1]) [nM] | IC50 (Glucocorticoid receptor [2]) [nM] | other results |
| --- | --- | --- | --- |
| COc1cccc2c1-c1ccc(NS(C)(=O)=O)cc1C(c1ccc(Oc3ccccc3)cc1)O2 (stereo not given) | 847 | 63 | – |
| CCC(=O)Nc1ccc2c(c1)C(c1ccccc1)Oc1cccc(OC)c1-2 (stereo not given) | 124 | – | IC50 (Glucocorticoid receptor [3]): 160 nM |
| COc1cccc2c1-c1ccc(NS(C)(=O)=O)cc1C(c1ccsc1)O2 (stereo not given) | 43 | – | IC50 (Glucocorticoid receptor [4]): 11 nM |
| COc1cccc2c1-c1ccc(NS(C)(=O)=O)cc1C(c1cccnc1)O2 (stereo not given) | – | – | IC50 (Glucocorticoid receptor [5]): 460 nM |
| COc1cccc2c1-c1ccc(NC(=O)c3ccccc3)cc1C(c1ccccc1)O2 (stereo not given) | 289 | – | IC50 (Glucocorticoid receptor [6]): 404 nM |
| COc1cccc2c1-c1ccccc1C(c1ccccc1)O2 (stereo not given) | 1910 | 10000 | – |
| CCS(=O)(=O)Nc1ccc2c(c1)C(c1ccccc1)Oc1cccc(OC)c1-2 (stereo not given) | 251 | – | IC50 (Glucocorticoid receptor [7]): 62 nM |
| CCCCCC1Oc2cccc(OC)c2-c2ccc(NS(C)(=O)=O)cc21 (stereo not given) | – | 21 | – |
| COc1cccc2c1-c1ccc(NS(C)(=O)=O)c(Br)c1C(c1ccccc1)O2 (stereo not given) | 430 | – | IC50 (Glucocorticoid receptor [8]): 519 nM; IC50 (Progesterone receptor): 10000 nM; IC50 [9]: 454 nM; IC50 (Estrogen receptor): 2280 nM |
| COC(=O)c1cccc2c1-c1ccc(NS(C)(=O)=O)cc1C(c1ccccc1)O2 (stereo not given) | – | – | IC50 (Glucocorticoid receptor [10]): 1200 nM |
